Measured values: ChEMBL document CHEMBL4610112, “Novel Pyrrolopyridone Bromodomain and Extra-Terminal Motif (BET) Inhibitors Effective in Endocrine-Resistant ER+ Breast Cancer with Acquired Resistance to Fulvestrant and Palbociclib” (J Med Chem, 2020)
Each block holds one compound with its values, some of them ahead of it.

Columns and labels:
T47D = experiment: Growth inhibition of tamoxifen-sensitive human T47D cells measured after 5 days by Hoechst 33342 dye based imaging analysis; format: functional, cell-based; settings: 120 h
How it was run: (§1)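 Cells seeded at 2000/well in their maintenance medium, treated once the next day with compound (0.1 nM–10 μM; 0.1% DMSO final). Day 5 Hoechst 33342 staining with imaging count. Survival normalized to DMSO (100%) and JQ1 3 μM (0%). IC50 given as mean ± SEM from at least two passages, each in triplicate.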

[1] = target: Bromodomain-containing protein 7 (Homo sapiens, UniProt Q9NPI1); experiment: Binding affinity to human partial length BRD7 (L125 to R254 residues) expressed in mammalian expression system by BROMOscan assay
How it was run: (§2)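 BROMOscan panel of 40 bromodomains. Kd for DNA-tagged bromodomains determined by competition against an immobilized proprietary reference ligand.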

[2] = target: SWI/SNF-related matrix-associated actin-dependent regulator of chromatin subfamily A member 4 (Homo sapiens, UniProt P51532); experiment: Binding affinity to human partial length SMARCA4 (A1448 to S1575 residues) expressed in bacterial expression system by BROMOscan assay; how it was run: as §2
[3] = target: Bromodomain and PHD finger-containing protein 3 (Homo sapiens, UniProt Q9ULD4); experiment: Binding affinity to human partial length BRPF3 (E588 to G701 residues) expressed in bacterial expression system by BROMOscan assay; how it was run: as §2
[4] = Growth inhibition of fulvestrant-resistant human MCF7:CFR 3D spheroid cells at 100 nM supplemented with fresh medium containing compound every 2 to 3 days for 9 days by celltitre-glo assay relative to control; format: functional
How it was run: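 MCF-7:CFR cells seeded at 1000 cells/well in ultralow-attachment round-bottom plates and grown 24 h untreated as spheroids. Half the medium then replaced with 2× treatment medium, repeated every 2–3 days. Viability read by CellTiter-Glo 3D luminescence at day 9 and normalized to blank (medium plus reagent).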

[5] = target: ATPase family AAA domain-containing protein 2B (Homo sapiens, UniProt Q9ULI0); experiment: Binding affinity to human partial length ATAD2B (Q955 to R1082 residues) expressed in bacterial expression system by BROMOscan assay; how it was run: as §2
[6] = target: Nucleosome-remodeling factor subunit BPTF (Homo sapiens, UniProt Q12830); experiment: Binding affinity to human partial length FALZ (S2791 to H2911 residues) expressed in bacterial expression system by BROMOscan assay; how it was run: as §2
Cytochrome P450 3A4 = Cytochrome P450 3A4 (Homo sapiens, UniProt P08684); experiment: Inhibition of human CYP3A4; format: ADME
[7] = target: SWI/SNF-related matrix-associated actin-dependent regulator of chromatin subfamily A member 2 (Homo sapiens, UniProt P51531); experiment: Binding affinity to human partial length SMARCA2 (S1377 to Q1486 residues) expressed in bacterial expression system by BROMOscan assay; how it was run: as §2
[8] = target: Histone acetyltransferase KAT2A (Homo sapiens, UniProt Q92830); experiment: Binding affinity to human partial length GCN5L2 (E726 to K837 residues) expressed in bacterial expression system by BROMOscan assay; how it was run: as §2
[9] = Growth inhibition of human T47D:TDG cells harboring ESR1 D538G mutant measured after 5 days by Hoechst 33342 dye based imaging analysis; format: functional; settings: 120 h; how it was run: as §1
[10] = target: ATPase family AAA domain-containing protein 2 (Homo sapiens, UniProt Q6PL18); experiment: Binding affinity to human partial length ATAD2A (Q981 to R1108 residues) expressed in bacterial expression system by BROMOscan assay; how it was run: as §2
[11] = target: E3 ubiquitin-protein ligase TRIM33 (Homo sapiens, UniProt Q9UPN9); experiment: Binding affinity to human partial length TRIM33 phd bromodomain (D882 to A1087 residues) expressed in bacterial expression system by BROMOscan assay; how it was run: as §2
[12] = Growth inhibition of tamoxifen-resistant human MCF7:5C cells measured after 5 days by Hoechst 33342 dye based imaging analysis; format: functional; settings: 120 h; how it was run: as §1
Protein polybromo-1 = Protein polybromo-1 (Homo sapiens, UniProt Q86U86); experiment: Binding affinity to human partial length PBRM1 bromodomain 2 (S178 to E291 residues) expressed in bacterial expression system by BROMOscan assay; how it was run: as §2
[13] = target: Bromodomain adjacent to zinc finger domain protein 2B (Homo sapiens, UniProt Q9UIF8); experiment: Binding affinity to human partial length BAZ2B (S2054 to S2168 residues) expressed in bacterial expression system by BROMOscan assay; how it was run: as §2
[14] = Growth inhibition of tamoxifen and palbociclib-resistant human MCF7:CPR cells measured after 5 days by Hoechst 33342 dye based imaging analysis; format: functional; settings: 120 h; how it was run: as §1
[15] = target: Transcription intermediary factor 1-alpha (Homo sapiens, UniProt O15164); experiment: Binding affinity to human partial length TRIM24 phd bromodomain (P790 to P977 residues) expressed in bacterial expression system by BROMOscan assay; how it was run: as §2
MCF7:TAM1 = experiment: Growth inhibition of tamoxifen-resistant human MCF7:TAM1 cells measured after 5 days by Hoechst 33342 dye based imaging analysis; format: functional, cell-based; settings: MCF7:TAM1, 120 h; how it was run: as §1
[16] = target: Bromodomain and WD repeat-containing protein 1 (Homo sapiens, UniProt Q9NSI6); experiment: Binding affinity to human partial length WDR9 bromodomain 2 (A1310 to E1430 residues) expressed in bacterial expression system by BROMOscan assay; how it was run: as §2
[17] = Growth inhibition of fulvestrant-resistant human MCF7:CFR cells measured after 5 days by Hoechst 33342 dye based imaging analysis; format: functional, cell-based; settings: 120 h
How it was run: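 MCF-7:CFR cells kept 2 days in phenol red-free RPMI 1640 with 10% charcoal–dextran FBS, then seeded at 2000 cells/well. Single treatment at 0.1 nM–10 μM (0.1% DMSO final) for 5 days. Nuclei stained with Hoechst 33342 and counted by imaging. Survival normalized to DMSO (100%) and JQ1 3 μM (0%). Mean ± SEM from at least two passages, triplicates in each.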

[18] = target: Histone acetyltransferase KAT2B (Homo sapiens, UniProt Q92831); experiment: Binding affinity to human partial length PCAF (G715 to D831 residues) expressed in bacterial expression system by BROMOscan assay; how it was run: as §2
[19] = Growth inhibition of tamoxifen-sensitive human MCF7:WS8 cells measured after 5 days by Hoechst 33342 dye based imaging analysis; format: functional; settings: MCF7:WS8, 120 h; how it was run: as §1
[20] = target: Bromodomain-containing protein 8 (Homo sapiens, UniProt Q9H0E9); experiment: Binding affinity to human partial length BRD8 BD2 (D1095 to F1235 residues) expressed in mammalian expression system BROMOscan assay; how it was run: as §2
[21] = Induction of thrombocytopenia in rat assessed as platelet count […] at 3 mg/kg, po administered daily for 10 days (reference value: […]); format: organism-based; settings: in vivo, 240 h

Bromodomain-containing protein 8, sequence (Q9H0E9 whole entry, the tested form may be a part): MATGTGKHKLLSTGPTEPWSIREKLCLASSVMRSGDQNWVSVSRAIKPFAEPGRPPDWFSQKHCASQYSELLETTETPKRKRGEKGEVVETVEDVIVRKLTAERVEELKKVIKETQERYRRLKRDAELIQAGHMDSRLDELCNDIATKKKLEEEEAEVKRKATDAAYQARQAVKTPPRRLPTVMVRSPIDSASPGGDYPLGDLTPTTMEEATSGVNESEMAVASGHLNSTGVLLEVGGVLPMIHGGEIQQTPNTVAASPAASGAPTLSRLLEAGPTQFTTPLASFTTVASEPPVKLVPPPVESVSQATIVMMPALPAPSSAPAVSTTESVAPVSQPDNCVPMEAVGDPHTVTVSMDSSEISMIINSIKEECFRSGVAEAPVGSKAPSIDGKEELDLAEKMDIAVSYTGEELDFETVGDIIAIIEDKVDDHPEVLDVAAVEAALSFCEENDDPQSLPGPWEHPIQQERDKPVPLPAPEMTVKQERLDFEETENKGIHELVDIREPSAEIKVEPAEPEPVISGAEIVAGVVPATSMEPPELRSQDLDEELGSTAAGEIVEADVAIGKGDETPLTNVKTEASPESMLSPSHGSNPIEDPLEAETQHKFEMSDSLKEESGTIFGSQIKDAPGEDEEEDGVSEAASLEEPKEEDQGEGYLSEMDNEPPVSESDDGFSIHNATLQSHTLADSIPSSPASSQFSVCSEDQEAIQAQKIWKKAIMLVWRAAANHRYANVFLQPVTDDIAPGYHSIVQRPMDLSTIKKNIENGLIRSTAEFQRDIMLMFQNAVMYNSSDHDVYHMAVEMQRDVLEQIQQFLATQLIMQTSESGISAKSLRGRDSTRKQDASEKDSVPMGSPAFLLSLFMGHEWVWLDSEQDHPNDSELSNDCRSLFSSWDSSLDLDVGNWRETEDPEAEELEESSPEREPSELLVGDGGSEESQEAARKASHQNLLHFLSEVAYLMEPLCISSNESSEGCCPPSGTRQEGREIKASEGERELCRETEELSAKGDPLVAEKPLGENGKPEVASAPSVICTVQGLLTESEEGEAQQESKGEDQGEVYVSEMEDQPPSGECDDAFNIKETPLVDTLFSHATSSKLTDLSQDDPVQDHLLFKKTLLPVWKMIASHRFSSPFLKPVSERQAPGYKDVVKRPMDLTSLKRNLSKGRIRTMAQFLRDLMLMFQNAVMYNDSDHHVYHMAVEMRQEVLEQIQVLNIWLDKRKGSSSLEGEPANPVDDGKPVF
Bromodomain-containing protein 7, sequence (Q9NPI1 whole entry, the tested form may be a part): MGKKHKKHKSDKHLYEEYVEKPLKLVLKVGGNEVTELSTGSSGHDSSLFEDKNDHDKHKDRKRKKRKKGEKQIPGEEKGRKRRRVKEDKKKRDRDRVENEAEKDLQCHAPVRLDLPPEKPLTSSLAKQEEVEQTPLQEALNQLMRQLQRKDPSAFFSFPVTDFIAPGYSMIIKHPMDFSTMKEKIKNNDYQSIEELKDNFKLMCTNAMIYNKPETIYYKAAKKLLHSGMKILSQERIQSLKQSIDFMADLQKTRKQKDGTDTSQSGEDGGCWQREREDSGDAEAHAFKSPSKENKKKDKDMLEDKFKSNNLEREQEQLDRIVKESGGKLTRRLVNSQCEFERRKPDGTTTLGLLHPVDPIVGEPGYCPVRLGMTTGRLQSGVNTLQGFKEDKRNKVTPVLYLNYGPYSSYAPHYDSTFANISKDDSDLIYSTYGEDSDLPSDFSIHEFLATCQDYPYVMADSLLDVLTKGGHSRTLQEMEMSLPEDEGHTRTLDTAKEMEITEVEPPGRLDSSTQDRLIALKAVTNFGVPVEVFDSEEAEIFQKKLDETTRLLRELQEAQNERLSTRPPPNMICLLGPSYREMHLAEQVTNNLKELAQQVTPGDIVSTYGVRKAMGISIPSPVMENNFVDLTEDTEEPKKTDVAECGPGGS
Histone acetyltransferase KAT2B, sequence (Q92831 whole entry, the tested form may be a part): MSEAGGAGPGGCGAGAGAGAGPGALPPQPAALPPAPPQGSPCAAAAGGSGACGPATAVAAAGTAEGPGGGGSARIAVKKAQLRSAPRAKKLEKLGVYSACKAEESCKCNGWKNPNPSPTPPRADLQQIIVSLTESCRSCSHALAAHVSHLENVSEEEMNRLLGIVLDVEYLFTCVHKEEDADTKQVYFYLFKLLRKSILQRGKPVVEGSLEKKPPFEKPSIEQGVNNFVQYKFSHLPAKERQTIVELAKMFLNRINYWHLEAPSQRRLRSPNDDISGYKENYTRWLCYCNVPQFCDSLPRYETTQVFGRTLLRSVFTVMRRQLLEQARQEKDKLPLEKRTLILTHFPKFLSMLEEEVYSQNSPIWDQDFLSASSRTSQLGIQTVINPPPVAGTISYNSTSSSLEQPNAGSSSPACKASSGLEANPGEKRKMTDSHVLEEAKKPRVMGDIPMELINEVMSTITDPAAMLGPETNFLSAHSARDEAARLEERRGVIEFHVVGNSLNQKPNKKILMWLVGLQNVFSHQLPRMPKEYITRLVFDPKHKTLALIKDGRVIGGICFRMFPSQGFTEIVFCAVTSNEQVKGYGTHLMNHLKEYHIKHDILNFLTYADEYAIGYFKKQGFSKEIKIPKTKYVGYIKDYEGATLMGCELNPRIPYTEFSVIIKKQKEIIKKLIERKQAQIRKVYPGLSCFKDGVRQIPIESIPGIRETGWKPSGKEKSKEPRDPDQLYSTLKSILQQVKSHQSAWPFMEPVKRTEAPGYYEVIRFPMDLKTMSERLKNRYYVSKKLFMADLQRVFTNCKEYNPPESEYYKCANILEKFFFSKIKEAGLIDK
Histone acetyltransferase KAT2A, sequence (Q92830 whole entry, the tested form may be a part): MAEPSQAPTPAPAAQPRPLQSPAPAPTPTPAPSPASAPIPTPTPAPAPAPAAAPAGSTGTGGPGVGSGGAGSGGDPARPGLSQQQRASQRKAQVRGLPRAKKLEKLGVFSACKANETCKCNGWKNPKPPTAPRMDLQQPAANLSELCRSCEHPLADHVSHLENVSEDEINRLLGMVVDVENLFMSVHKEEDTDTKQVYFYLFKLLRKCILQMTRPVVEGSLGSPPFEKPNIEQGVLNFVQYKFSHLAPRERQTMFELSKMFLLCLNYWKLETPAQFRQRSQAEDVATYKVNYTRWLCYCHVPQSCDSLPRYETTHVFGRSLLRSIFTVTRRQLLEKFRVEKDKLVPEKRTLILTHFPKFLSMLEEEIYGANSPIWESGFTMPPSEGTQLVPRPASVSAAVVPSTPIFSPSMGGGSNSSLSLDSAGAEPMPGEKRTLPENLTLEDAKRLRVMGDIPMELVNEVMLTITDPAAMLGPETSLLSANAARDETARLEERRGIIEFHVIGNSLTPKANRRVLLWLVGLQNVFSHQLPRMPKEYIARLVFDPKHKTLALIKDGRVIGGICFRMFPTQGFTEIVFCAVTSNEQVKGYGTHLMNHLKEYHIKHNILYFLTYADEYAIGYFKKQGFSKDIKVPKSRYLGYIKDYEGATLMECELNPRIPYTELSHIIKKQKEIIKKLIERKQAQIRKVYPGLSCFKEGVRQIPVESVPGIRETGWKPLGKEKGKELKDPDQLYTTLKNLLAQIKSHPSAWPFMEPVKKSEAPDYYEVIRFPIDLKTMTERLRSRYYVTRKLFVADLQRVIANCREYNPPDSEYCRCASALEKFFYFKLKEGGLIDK
E3 ubiquitin-protein ligase TRIM33, sequence (Q9UPN9 whole entry, the tested form may be a part): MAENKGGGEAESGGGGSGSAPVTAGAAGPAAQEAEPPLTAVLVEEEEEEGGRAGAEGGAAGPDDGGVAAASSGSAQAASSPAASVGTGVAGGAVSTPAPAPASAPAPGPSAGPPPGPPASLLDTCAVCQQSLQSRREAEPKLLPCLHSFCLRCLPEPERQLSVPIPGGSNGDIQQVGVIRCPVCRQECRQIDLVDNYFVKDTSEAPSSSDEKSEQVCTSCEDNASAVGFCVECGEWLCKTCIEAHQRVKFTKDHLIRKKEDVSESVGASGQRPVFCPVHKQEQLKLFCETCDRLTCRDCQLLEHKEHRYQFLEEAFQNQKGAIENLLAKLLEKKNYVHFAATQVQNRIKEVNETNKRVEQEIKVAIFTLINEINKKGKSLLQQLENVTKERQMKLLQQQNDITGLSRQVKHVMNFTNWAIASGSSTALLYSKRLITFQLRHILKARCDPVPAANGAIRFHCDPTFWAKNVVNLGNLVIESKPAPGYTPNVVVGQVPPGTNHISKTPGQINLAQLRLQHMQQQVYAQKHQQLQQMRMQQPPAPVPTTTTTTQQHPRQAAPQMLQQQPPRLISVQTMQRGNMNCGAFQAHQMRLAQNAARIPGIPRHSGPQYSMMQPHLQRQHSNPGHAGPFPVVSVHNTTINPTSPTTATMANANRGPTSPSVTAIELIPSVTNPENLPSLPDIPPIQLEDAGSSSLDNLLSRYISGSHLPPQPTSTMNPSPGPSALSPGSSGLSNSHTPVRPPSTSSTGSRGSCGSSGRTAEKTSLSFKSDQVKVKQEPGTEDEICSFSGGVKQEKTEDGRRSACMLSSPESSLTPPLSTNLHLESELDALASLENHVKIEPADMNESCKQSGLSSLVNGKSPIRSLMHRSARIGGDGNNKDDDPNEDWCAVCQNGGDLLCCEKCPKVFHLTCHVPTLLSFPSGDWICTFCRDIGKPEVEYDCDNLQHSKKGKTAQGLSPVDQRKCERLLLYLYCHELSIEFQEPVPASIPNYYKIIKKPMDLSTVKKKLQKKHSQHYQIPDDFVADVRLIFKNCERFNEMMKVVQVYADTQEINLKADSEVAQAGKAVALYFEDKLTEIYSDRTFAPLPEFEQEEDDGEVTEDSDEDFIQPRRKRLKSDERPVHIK

Structure (SMILES): CCS(=O)(=O)Nc1cc(-c2cn(C)c3c(=O)[nH]ccc23)cc2c1ccn2C(C)(c1ccccn1)c1ccccn1
IC50 (T47D; read-out: IC50): < 10 nM | IC50 (T47D; read-out: pIC50 (converted)): 3.16 nM | Kd [1]: > 10 µM | Kd [2]: > 10 µM | Kd [3]: > 10 µM | growth inhibition (GI) [4]: 100% | Kd [5]: > 10 µM | Kd [6]: > 10 µM | IC50 (Cytochrome P450 3A4): ≥ 10 µM | Kd [7]: > 10 µM | Kd [8]: > 10 µM | IC50 ([9]; read-out: IC50): < 10 nM | IC50 ([9]; read-out: pIC50 (converted)): 6.31 nM | Kd [10]: > 10 µM | Kd [11]: > 10 µM | IC50 ([12]; read-out: IC50): < 10 nM | IC50 ([12]; read-out: pIC50 (converted)): 2 nM | Kd (Protein polybromo-1): > 10 µM | Kd [13]: > 10 µM | IC50 [14]: < 10 nM | Kd [15]: > 10 µM | IC50 (MCF7:TAM1; read-out: IC50): < 10 nM | IC50 (MCF7:TAM1; read-out: pIC50 (converted)): 3.16 nM | Kd [16]: > 10 µM | IC50 [17]: 0.9 nM | Kd [18]: > 10 µM | IC50 ([19]; read-out: IC50): < 10 nM | IC50 ([19]; read-out: pIC50 (converted)): 3.98 nM | Kd [20]: > 10 µM

platelet count [21]: 173 10^3/µL
Structure (SMILES): CCS(=O)(=O)Nc1ccc(Oc2ccc(F)cc2F)c(-c2cn(C)c(=O)c3[nH]ccc23)c1 [MIVEBRESIB]
